In ChEMBL document CHEMBL1124574, “Lipophilic analogues of sparsomycin as strong inhibitors of protein synthesis and tumor growth: a structure-activity relationship study” (J Med Chem, 1989):
Converted amounts (≈) assume the structure as drawn. The source made the active and inactive calls. No cut-off for these calls is given here.

Assays:
Escherichia coli [1] = assay: In vitro inhibition of Puromycin reaction in the ribosomes from Escherichia coli; type: functional; conditions: read-out: ED50 (the source's name)
Escherichia coli [2] = assay: In vitro inhibition of polyuridylic acid dependent polyphenylalanine synthesis using ribosomes from Escherichia coli; type: functional; conditions: read-out: ED50 (the source's name)
Escherichia coli [3] = assay: In vitro inhibition of cell growth in Escherichia coli MRE600; type: functional; conditions: read-out: ED50 (the source's name)
L1210 [4] = assay: In vitro inhibition of cell growth in L1210 murine leukemia cells; type: functional; conditions: Mus musculus, read-out: ID50 (the source's name)
Saccharomyces cerevisiae [5] = assay: In vitro inhibition of polyuridylic acid dependent polyphenylalanine synthesis using ribosomes from Saccharomyces cerevisiae; type: functional; conditions: read-out: ED50 (the source's name)
[6] = Water solubility was determined
[7] = lipophilicity parameter(Rm) was determined; type: physicochemical; conditions: RP-8 HPTLC, 60% methanol/water
Procedure, shortened: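 Rf measured by reversed-phase RP-8 HPTLC, eluent 60% methanol/water; Rm computed as log(1/Rf − 1).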

[8] = Partition coefficient (logP); conditions: octanol/water
Escherichia coli [9] = assay: In vitro inhibition of modified fragment reaction using ribosomes from Escherichia coli; type: functional; conditions: read-out: ED50 (the source's name)
L1210 [10] = assay: In Vivo evaluation for the acute toxicity by L1210 clonogenic assay; type: functional, Mus musculus
[11] = In Vivo evaluation for the acute toxicity in mice; conditions: mouse
Saccharomyces cerevisiae [12] = assay: In vitro inhibition of modified fragment reaction using ribosomes from Saccharomyces cerevisiae; type: functional; conditions: read-out: ED50 (the source's name)
T-24 = assay: In vitro inhibition of cell growth in T24 bladder carcinoma cell line; type: functional; conditions: Homo sapiens, read-out: ID50 (the source's name)
[13] = (§1) Kinetic constant was determined
WiDr [14] = assay: In vitro inhibition of cell growth in Human WiDr colon carcinoma cell line; type: functional; conditions: read-out: ID50 (the source's name)
[15] = lipophilicity parameter (Rm) was determined; conditions: RP-8 HPTLC, 60% methanol/water
Escherichia coli [16] = assay: In vitro inhibition of cell growth in Escherichia coli; type: functional; conditions: read-out: ED50 (the source's name)
[17] = as §1; type: ADME
Escherichia coli [18] = assay: In vitro inhibition of modified fragment reaction using ribosomes from Escherichia coli; Inactive at 100 uM; type: functional
Procedure, shortened: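 Peptidyl transferase assayed by the fragment-reaction protocol, but with intact N-acetyl-Phe-tRNA as substrate in place of its terminal pentanucleotide; ribosomes from the organism named in the line; 50% inhibitory value derived.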

Saccharomyces cerevisiae [19] = assay: In vitro inhibition of polyuridylic acid dependent polyphenylalanine synthesis using ribosomes from Saccharomyces cerevisiae; Inactive at 100 uM; type: functional
WiDr [20] = assay: In vitro inhibition of cell growth in Human WiDr colon carcinoma cell line; NT means not tested; type: functional; conditions: read-out: ID50 (the source's name)
Procedure, shortened: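 Human tumor cell line cytotoxicity measured by the automated PIT method (propidium iodide, ink, Triton X-100); ID50 calculated.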

| EC50 (Escherichia coli [2]) [µM] | Structure (SMILES) | EC50 (Escherichia coli [1]) [µM] | EC50 (Escherichia coli [3]) [µM] | IC50 (L1210 [4]) [µM] | EC50 (Saccharomyces cerevisiae [5]) [µM] | solubility [6] [µg/mL] | logP [8] | EC50 (Escherichia coli [9]) [µM] | T/C (L1210 [10]) [%] | LD50 [11] [mg/kg] | EC50 (Saccharomyces cerevisiae [12]) [µM] | IC50 (T-24) [µM] | log k0 [13] | IC50 (WiDr [14]) [µM] | Rm [15] | EC50 (Escherichia coli [16]) [µM] | also measured |
| --- | --- | --- | --- | --- | --- | --- | --- | --- | --- | --- | --- | --- | --- | --- | --- | --- | --- |
| 3 | CCCSC[S+]([O-])C[C@H](CO)NC(=O)/C=C/c1c(C)nc(O)nc1O (stereo not given in full) | 0.08 | 5 | 0.14 | 7 | 1500 (≈ 3850 µM) | -0.665 | 5.5 |  |  | 7.5 | 0.65 | 0.117 | 0.89 |  |  | Rm [7]: -0.261 |
| 6.6 | Cc1nc(O)nc(O)c1/C=C/C(=O)N[C@@H](CO)C[S+]([O-])CSC1CCCCC1 (stereo not given in full) | 0.04 | 7.5 | 0.6 | 5.1 |  |  | 5.2 |  |  | 12 |  |  |  |  |  |  |
| 31 | Cc1nc(O)nc(O)c1/C=C/C(=O)N[C@@H](CO)C[S+]([O-])CSC(C)(C)C (stereo not given in full) | 0.31 |  |  | 900 |  |  | 27.5 |  |  | 100 |  |  |  |  |  |  |
| 34 | CC(=O)NCCSC[S+]([O-])C[C@H](CO)NC(=O)/C=C/c1c(C)nc(O)nc1O (stereo not given in full) | 1 | 100 | 1.9 | 32 |  |  | 60 |  |  | 56 |  |  |  |  |  |  |
| 8.5 | CCCCCCCCSC[S+]([O-])C[C@H](C)NC(=O)/C=C/c1c(C)nc(O)nc1O (stereo not given in full) | 0.46 |  | 0.03 | 1.4 | 15 (≈ 33.8 µM) | > 2.42 | 46 |  |  | 60 | 0.14 |  | 0.28 | 1.151 | 15 | Log Ko [17]: 3.533 |
| 140 | CCC[S+]([O-])C[C@H](CO)NC(=O)/C=C/c1c(C)nc(O)nc1O (stereo not given in full) | 0.23 | 36 | 0.75 | 42 |  |  | 4.5 |  |  | 6.2 |  |  |  |  |  |  |

Continued, compound first:

| Structure (SMILES) | EC50 (Escherichia coli [2]) [µM] | EC50 (Escherichia coli [1]) [µM] | EC50 (Escherichia coli [3]) [µM] | IC50 (L1210 [4]) [µM] | EC50 (Saccharomyces cerevisiae [5]) [µM] | solubility [6] [µg/mL] | logP [8] | EC50 (Escherichia coli [9]) [µM] | T/C (L1210 [10]) [%] | LD50 [11] [mg/kg] | EC50 (Saccharomyces cerevisiae [12]) [µM] | IC50 (T-24) [µM] | log k0 [13] | IC50 (WiDr [14]) [µM] | Rm [15] | EC50 (Escherichia coli [16]) [µM] | also measured |
| --- | --- | --- | --- | --- | --- | --- | --- | --- | --- | --- | --- | --- | --- | --- | --- | --- | --- |
| CCC[S+]([O-])C[C@H](C)NC(=O)/C=C/c1c(C)nc(O)nc1O (stereo not given in full) | 80 | 0.38 | 9.5 | 0.45 | 200 |  |  |  |  |  |  |  |  |  |  |  |  |
| CSC[S+]([O-])C[C@H](CO)NC(=O)/C=C/c1c(C)[nH]c(=O)[nH]c1=O (stereo not given in full) | 8.5 | 0.1 | 11 | 0.48 | 5.2 | 3800 (≈ 10500 µM) | -1.71 | 3.2 | 117 | 0.26 | 2.8 | 0.91 | -0.676 | 0.92 |  |  | Rm [7]: -0.638 |
| CCCCCCC[S+]([O-])C[C@H](CO)NC(=O)/C=C/c1c(C)nc(O)nc1O (stereo not given in full) | 0.48 | 0.04 |  | 0.15 | 0.1 | 220 (≈ 551 µM) | 1.02 | 9 | 330 | 6.1 | 5.8 | 0.16 |  | 0.28 | 0.56 | 1.4 | Log Ko [17]: 1.771 |
| CCCCCSC[S+]([O-])C[C@H](CO)NC(=O)/C=C/c1c(C)nc(O)nc1O (stereo not given in full) | 1 | 0.03 | 1 | 0.06 | 0.17 | 280 (≈ 671 µM) | 0.6 | 2.6 | 386 | 4.7 | 2.7 | 0.28 | 1.168 | 0.4 | 0.16 |  |  |
| CCCCSC[S+]([O-])C[C@H](C)NC(=O)/C=C/c1c(C)nc(O)nc1O (stereo not given in full) | 3 | 0.05 | 2.5 | 0.05 | 1.9 | 940 (≈ 2430 µM) | 0.819 | 12.1 | 164 | 16.5 | 15 | 0.09 | 1.29 | 0.16 | 0.218 |  |  |
| CCCCSC[S+]([O-])C[C@H](CO)NC(=O)/C=C/c1c(C)nc(O)nc1O (stereo not given in full) | 1.8 | 0.06 | 3 | 0.1 | 1 | 570 (≈ 1410 µM) | 0.143 | 5.1 | 156 | 2.33 | 4.8 | 0.23 | 0.777 | 0.31 | -0.028 |  |  |
| Cc1nc(O)nc(O)c1/C=C/C(=O)N[C@@H](C)C[S+]([O-])CCl (stereo not given in full) | 86 |  |  | 0.15 |  |  |  |  |  |  |  |  |  |  |  | 7.5 | ED50 (Escherichia coli [18]): inactive; ED50 (Saccharomyces cerevisiae [19]): inactive |
| Cc1nc(O)nc(O)c1/C=C/C(=O)N[C@@H](CO)C[S@@+]([O-])CCl |  |  |  |  |  |  |  |  |  |  |  |  |  |  |  | 20 |  |
| CCCCCCCCCC[S+]([O-])C[C@H](CO)NC(=O)/C=C/c1c(C)nc(O)nc1O (stereo not given in full) | 1.8 | 0.08 |  | 0.14 | 0.2 |  |  | 5000 |  |  | 700 |  |  |  |  | 3 |  |
| CCCCCCCCSC[S+]([O-])C[C@H](CO)NC(=O)/C=C/c1c(C)nc(O)nc1O (stereo not given in full) | 1.6 | 0.25 |  | 0.1 | 1.3 | 13 (≈ 28.3 µM) | > 2.42 | 60 | 151 | 29.5 | 300 | 0.06 |  | 0.22 | 0.895 | 4.4 | Log Ko [17]: 3.333 |
| CSC[S+]([O-])C[C@H](C)NC(=O)/C=C/c1c(C)nc(O)nc1O (stereo not given in full) | 14.6 | 0.25 | 5.6 | 0.07 | 50 | 18000 (≈ 52100 µM) | -0.699 | 18 | 216 | 2.33 | 39 | 0.44 | -0.209 |  | -0.404 |  | IC50 (WiDr [20]): 0.58 µM |
| CCCCCC[S+]([O-])C[C@H](CO)NC(=O)/C=C/c1c(C)nc(O)nc1O (stereo not given in full) | 0.75 | 0.18 |  | 0.14 | 0.14 | 890 (≈ 2310 µM) | 0.41 | 7.5 | 135 | 1.6 | 5 | 0.35 |  | 0.39 | 0.235 | 3 | Log Ko [17]: 1.111 |
